Measurements as given in ChEMBL document CHEMBL1130054, “Non-peptide glycoprotein IIb/IIIa inhibitors. 17. Design and synthesis of orally active, long-acting non-peptide fibrinogen receptor antagonists” (J Med Chem, 1997).

Experiments:
[1] = molecular target: T1, Integrin alpha-IIb/beta-3 (Homo sapiens, UniProt P05106+P08514); experiment: Displacement of L-736,622 from purified resting Fibrinogen Receptor; type: protein-complex assay
Method in brief: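 Human platelet GPIIb/IIIa, unactivated form from Sephacryl S-300HR (typically 600 nM), in Triton X-100 buffer pH 7.4 with Ca²⁺/Mg²⁺. Used 1 μM fluorescent ligand L-736,622 at room temperature, read by fluorescence displacement. KD was calculated using 3.7 nM as the probe KD.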

[2] = molecular target: T1, Integrin alpha-IIb/beta-3; experiment: Displacement of [125I]L-692884 from purified Fibrinogen Receptor activated by coating onto yttrium silicate; type: protein-complex assay
Method in brief: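 Purified human GPIIb/IIIa activated by coating on yttrium silicate SPA beads (~0.3 nM) with ~0.3 nM [125I]L-692,884 in 20 mM HEPES, 0.15 M NaCl, pH 7.5, at room temperature. Competitor was tested over a wide concentration range. After equilibration, bound CPM was fitted by nonlinear least squares with a Hill slope to give ED50.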

Homo sapiens [3] = experiment: Inhibition of ADP induced platelet aggregation 75 minutes after administration of 10 ug/kg by gastric lavage; type: functional; details: 1.25 h
Method in brief: (§1)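 Conscious mongrel dogs dosed by gastric lavage with aqueous solution (5 mL, sterile water vehicle); citrated blood at baseline and 20–480 min. PRP (2 × 10⁸ platelets/mL, 37 °C, stirred) aggregated with 10 μM ADP + 1 μM epinephrine; light transmittance; percent inhibition vs pretreatment response. n = 4 or 8.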

Homo sapiens [4] = species: Homo sapiens; experiment: Inhibition of aggregation of human gel-filtered platelets was measured by light transmittance method.; type: functional
Method in brief: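 Human gel-filtered platelets, 2 × 10⁸/mL, with 0.1 mg/mL human fibrinogen and 1 mM CaCl₂ at 37 °C. Aggregation was started with 10 μM ADP added last and followed by light transmittance. IC50 is the concentration halving the aggregation rate vs the uninhibited control, from at least two determinations.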

Canis familiaris [5] = experiment: Compound was tested for inhibition of extent of ADP-induced platelet aggregation between 1 and 15 min at 30 ug/Kg intravenous bolus in dogs; type: functional; details: Canis lupus familiaris
Canis familiaris [6] = experiment: Ex vivo inhibition of platelet aggregation at 24 hr after the oral administration of 100 mg/kg in dogs; type: functional; details: Canis lupus familiaris
Method in brief: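 Conscious dogs (n = 4) dosed orally with crystalline compound in gelatin capsules at 100 µg/kg. Ex vivo aggregation was read 24 h later in citrated PRP (2 × 10⁸ platelets/mL, 37 °C, light transmittance). It was expressed as percent inhibition vs the pretreatment baseline.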

[7] = molecular target: T1, Integrin alpha-IIb/beta-3; experiment: Inhibition of human umbilical vein endothelial cells (HUVEC) attachment to fibrinogen (FG); type: functional, cell-based
Integrin alpha-5/beta-1 = Integrin alpha-5/beta-1 (Homo sapiens, UniProt P05556+P08648); experiment: Inhibition of human umbilical vein endothelial cells (HUVEC) attachment to fibronectin; type: functional, cell-based
Integrin alpha-V/beta-3 = Integrin alpha-V/beta-3 (Homo sapiens, UniProt P05106+P06756); experiment: Inhibition of human umbilical vein endothelial cells (HUVEC) attachment to vitronectin (VN); type: functional, cell-based
Homo sapiens [8] = experiment: Inhibition of ADP induced platelet aggregation after administration of 10 ug/kg by gastric lavage; type: functional; method in brief: as §1

Chain of Integrin alpha-5/beta-1 (P05556 21-798 limits assumed): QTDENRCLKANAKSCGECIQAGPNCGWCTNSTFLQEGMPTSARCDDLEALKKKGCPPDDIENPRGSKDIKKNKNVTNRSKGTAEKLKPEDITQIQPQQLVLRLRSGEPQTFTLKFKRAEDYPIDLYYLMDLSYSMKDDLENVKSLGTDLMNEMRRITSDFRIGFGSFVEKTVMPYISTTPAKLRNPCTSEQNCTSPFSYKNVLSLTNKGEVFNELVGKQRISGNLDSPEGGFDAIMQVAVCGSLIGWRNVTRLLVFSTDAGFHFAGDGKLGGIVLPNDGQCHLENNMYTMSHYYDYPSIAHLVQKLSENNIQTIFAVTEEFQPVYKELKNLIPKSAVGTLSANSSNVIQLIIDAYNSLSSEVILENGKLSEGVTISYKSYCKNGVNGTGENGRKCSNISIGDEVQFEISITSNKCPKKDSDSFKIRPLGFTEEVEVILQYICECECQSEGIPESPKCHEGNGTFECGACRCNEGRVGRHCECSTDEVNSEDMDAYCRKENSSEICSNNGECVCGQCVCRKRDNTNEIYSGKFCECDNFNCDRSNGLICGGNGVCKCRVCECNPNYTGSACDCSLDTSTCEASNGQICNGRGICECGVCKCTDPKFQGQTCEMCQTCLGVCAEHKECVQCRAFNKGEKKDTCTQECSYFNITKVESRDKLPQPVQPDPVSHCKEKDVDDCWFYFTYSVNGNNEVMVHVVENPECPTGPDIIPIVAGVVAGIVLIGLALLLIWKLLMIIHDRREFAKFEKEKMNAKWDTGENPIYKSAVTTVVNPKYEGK
Chain of Integrin alpha-5/beta-1 (P08648 42-894 limits assumed): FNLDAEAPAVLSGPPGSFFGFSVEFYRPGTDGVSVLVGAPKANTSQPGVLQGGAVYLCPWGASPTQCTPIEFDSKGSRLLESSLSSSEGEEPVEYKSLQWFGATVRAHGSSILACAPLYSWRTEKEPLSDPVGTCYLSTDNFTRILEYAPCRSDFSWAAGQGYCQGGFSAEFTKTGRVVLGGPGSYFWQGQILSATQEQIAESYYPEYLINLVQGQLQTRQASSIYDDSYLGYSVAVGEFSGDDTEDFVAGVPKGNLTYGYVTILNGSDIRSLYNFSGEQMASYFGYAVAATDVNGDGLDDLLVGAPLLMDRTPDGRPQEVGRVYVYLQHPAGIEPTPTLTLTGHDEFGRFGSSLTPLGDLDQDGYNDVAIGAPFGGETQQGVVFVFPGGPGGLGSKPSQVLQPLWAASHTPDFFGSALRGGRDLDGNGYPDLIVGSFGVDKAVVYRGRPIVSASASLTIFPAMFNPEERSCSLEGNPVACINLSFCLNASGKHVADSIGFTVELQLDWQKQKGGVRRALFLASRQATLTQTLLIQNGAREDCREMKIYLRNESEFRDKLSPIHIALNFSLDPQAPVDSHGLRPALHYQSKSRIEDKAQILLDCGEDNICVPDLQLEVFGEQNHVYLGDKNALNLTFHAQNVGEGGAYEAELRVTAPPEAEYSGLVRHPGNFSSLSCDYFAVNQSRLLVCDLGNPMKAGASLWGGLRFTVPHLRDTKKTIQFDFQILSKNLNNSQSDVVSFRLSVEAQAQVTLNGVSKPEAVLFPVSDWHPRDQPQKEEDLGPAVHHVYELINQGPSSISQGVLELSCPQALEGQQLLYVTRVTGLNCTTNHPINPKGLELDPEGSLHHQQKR
Chain of Integrin alpha-5/beta-1 (P08648 895-1049 limits assumed): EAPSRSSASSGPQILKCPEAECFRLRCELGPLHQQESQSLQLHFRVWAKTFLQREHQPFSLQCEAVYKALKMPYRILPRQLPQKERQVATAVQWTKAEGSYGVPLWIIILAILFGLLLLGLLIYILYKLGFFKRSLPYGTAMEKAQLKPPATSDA
Chain of Integrin alpha-V/beta-3 (P05106 27-788 limits assumed): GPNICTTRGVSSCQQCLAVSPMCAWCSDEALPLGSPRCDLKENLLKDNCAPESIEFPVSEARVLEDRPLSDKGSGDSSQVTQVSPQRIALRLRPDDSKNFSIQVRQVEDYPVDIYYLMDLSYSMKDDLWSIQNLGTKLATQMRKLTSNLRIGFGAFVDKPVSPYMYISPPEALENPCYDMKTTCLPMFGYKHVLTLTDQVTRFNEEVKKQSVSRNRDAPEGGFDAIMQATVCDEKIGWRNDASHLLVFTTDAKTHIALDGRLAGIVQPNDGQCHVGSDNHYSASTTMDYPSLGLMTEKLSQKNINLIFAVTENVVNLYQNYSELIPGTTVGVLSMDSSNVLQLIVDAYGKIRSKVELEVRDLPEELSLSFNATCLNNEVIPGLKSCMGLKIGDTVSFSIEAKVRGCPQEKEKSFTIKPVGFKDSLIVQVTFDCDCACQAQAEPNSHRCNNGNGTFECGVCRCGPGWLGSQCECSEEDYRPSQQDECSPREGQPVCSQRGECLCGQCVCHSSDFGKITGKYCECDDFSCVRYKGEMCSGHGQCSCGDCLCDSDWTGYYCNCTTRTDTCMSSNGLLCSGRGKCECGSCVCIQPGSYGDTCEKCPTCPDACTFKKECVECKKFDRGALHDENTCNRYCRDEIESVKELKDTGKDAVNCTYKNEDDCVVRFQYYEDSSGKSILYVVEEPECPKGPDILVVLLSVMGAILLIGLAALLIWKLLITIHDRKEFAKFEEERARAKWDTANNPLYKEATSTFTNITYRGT
Chain of Integrin alpha-V/beta-3 (P06756 31-889 limits assumed): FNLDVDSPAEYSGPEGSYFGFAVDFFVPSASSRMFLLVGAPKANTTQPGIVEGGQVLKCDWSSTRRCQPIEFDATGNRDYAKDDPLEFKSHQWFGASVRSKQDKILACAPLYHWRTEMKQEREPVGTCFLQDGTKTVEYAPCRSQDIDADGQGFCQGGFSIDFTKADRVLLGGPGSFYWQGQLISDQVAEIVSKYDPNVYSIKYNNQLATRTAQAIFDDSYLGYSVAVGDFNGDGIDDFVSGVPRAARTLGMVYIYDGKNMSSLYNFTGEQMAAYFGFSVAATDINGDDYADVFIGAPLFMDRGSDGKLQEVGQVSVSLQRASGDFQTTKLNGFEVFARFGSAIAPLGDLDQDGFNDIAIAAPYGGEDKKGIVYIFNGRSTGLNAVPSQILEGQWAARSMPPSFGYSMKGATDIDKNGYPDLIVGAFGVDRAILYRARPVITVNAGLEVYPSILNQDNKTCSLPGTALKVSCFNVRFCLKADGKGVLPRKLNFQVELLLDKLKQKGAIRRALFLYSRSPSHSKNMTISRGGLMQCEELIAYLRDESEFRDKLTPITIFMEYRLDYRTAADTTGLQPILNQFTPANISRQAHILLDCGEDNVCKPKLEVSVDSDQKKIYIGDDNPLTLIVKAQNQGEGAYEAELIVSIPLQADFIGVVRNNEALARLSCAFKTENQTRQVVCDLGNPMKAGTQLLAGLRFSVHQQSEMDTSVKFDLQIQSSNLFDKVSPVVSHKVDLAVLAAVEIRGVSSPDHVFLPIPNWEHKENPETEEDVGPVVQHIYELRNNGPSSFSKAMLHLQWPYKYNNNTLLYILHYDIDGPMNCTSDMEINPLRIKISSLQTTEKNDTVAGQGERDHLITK
Chain of Integrin alpha-V/beta-3 (P06756 891-1048 limits assumed): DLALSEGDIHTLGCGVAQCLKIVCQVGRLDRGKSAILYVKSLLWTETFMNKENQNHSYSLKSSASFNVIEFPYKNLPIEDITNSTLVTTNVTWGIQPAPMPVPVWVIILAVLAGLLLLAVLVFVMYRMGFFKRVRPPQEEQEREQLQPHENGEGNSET

Structure (SMILES)	Kd [1] [nM]	ED50 [2] [nM]	IC50 (Homo sapiens [4]) [nM]	IC50 [7] [µM]	IC50 (Integrin alpha-5/beta-1) [µM]	IC50 (Integrin alpha-V/beta-3) [µM]	inhibition in vivo at 0.01 mg/kg (Homo sapiens [3]) [%]	inhibition in vivo at 0.03 mg/kg (Canis familiaris [5]) [%]	inhibition in vivo at 100 mg/kg (Canis familiaris [6]) [%]	inhibition in vivo at 0.01 mg/kg (Homo sapiens [8]) [%]
O=C(O)CCNC(=O)c1cc2n(n1)CCN(CCC1CCNCC1)C2=O	590	72	250							
C[C@H](CC(=O)O)NC(=O)CN1CCC[C@@H](CCC2CCNCC2)C1=O	600	5						> 90		
O=C(O)CCNC(=O)c1cc2n(n1)CCCN(CCC1CCNCC1)C2=O	680	46	470							

The next compounds have a lower Kd [1] than those just listed; values first:

Kd [1] [nM]	ED50 [2] [nM]	IC50 (Homo sapiens [4]) [nM]	IC50 [7] [µM]	IC50 (Integrin alpha-5/beta-1) [µM]	IC50 (Integrin alpha-V/beta-3) [µM]	Structure (SMILES)	inhibition in vivo at 0.01 mg/kg (Homo sapiens [3]) [%]	inhibition in vivo at 0.03 mg/kg (Canis familiaris [5]) [%]	inhibition in vivo at 100 mg/kg (Canis familiaris [6]) [%]	inhibition in vivo at 0.01 mg/kg (Homo sapiens [8]) [%]
1.8	0.12	9				CCCCS(=O)(=O)N[C@@H](CNC(=O)c1cc2n(n1)CCN(CCC1CCNCC1)C2=O)C(=O)O				
1.4	0.12					CCCCS(=O)(=O)N[C@@H](CNC(=O)c1cc2n(n1)CCCN(CCC1CCNCC1)C2=O)C(=O)O	76			
1.1	0.08	8	> 300	> 300	> 300	Cc1ccc(S(=O)(=O)N[C@@H](CNC(=O)c2cc3n(n2)CCCN(CCC2CCNCC2)C3=O)C(=O)O)cc1			> 85	> 65
